Experimental data: ChEMBL document CHEMBL5653622 (Oncotarget, 2016)
The source made the active and inactive calls. No cut-off for these calls is given here.

How the values were obtained:
[1] = biological target: RAC-alpha serine/threonine-protein kinase (Homo sapiens) (UniProt P31749); experiment: Inhibition of human PKBa assessed as remaining activity at 10 uM in presence of ATP by radiometric kinase assay relative to control
[2] = biological target: RAC-beta serine/threonine-protein kinase (Homo sapiens) (UniProt P31751); experiment: Inhibition of human PKBb assessed as remaining activity at 10 uM in presence of ATP by radiometric kinase assay relative to control
[3] = biological target: Protein kinase C alpha type (Homo sapiens) (UniProt P17252); experiment: Inhibition of human PKCa assessed as remaining activity at 10 uM in presence of ATP by radiometric kinase assay relative to control
[4] = biological target: Protein kinase C zeta type (Homo sapiens) (UniProt Q05513); experiment: Inhibition of human PKCz assessed as remaining activity at 10 uM in presence of ATP by radiometric kinase assay relative to control
[5] = biological target: Ribosomal protein S6 kinase alpha-5 (Homo sapiens) (UniProt O75582); experiment: Inhibition of human MSK1 assessed as remaining activity at 10 uM in presence of ATP by radiometric kinase assay relative to control
[6] = biological target: MAP kinase-interacting serine/threonine-protein kinase 1 (Homo sapiens) (UniProt Q9BUB5); experiment: Inhibition of human MNK1 assessed as remaining activity at 10 uM in presence of ATP by radiometric kinase assay relative to control
Sequence of MAP kinase-interacting serine/threonine-protein kinase 1 (Homo sapiens) (Q9BUB5 whole entry, looked up): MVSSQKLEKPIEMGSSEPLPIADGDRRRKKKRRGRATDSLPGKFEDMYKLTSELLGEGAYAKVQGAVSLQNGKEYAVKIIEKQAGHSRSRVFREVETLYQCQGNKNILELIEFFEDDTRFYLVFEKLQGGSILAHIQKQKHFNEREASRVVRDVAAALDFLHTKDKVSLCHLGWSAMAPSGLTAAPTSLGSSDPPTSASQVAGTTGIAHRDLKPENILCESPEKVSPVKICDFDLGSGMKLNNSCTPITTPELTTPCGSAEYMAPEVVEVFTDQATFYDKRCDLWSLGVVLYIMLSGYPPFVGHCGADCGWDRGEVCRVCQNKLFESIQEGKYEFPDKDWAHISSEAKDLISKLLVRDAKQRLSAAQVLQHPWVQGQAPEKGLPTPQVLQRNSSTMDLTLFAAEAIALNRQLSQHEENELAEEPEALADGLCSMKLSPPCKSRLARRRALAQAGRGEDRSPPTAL

[7] = biological target: NUAK family SNF1-like kinase 1 (Homo sapiens) (UniProt O60285); experiment: Inhibition of human NUAK1 assessed as remaining activity at 10 uM in presence of ATP by radiometric kinase assay relative to control
Sequence of NUAK family SNF1-like kinase 1 (Homo sapiens) (O60285 whole entry): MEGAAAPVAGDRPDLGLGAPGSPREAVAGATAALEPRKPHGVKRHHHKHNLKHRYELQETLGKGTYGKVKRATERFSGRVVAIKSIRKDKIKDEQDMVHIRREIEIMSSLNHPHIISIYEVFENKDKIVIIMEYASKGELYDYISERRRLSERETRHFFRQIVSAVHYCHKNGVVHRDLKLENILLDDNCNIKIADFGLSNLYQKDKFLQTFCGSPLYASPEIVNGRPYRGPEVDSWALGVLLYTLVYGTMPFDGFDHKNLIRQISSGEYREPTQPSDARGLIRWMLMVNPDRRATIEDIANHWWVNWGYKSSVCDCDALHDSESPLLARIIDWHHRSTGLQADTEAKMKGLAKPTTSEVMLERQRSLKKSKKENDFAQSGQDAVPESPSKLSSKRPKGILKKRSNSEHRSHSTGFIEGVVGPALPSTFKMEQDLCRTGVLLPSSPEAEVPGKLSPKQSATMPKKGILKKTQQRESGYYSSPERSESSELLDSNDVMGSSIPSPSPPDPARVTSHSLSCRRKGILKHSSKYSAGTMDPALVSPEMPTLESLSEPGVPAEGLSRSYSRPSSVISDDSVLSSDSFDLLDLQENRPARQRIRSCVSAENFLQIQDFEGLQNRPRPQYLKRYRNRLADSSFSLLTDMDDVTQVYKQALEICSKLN

[8] = biological target: MAP kinase-activated protein kinase 3 (Homo sapiens) (UniProt Q16644); experiment: Inhibition of human MAPKAP-K3 assessed as remaining activity at 10 uM in presence of ATP by radiometric kinase assay relative to control
[9] = biological target: MAP kinase-activated protein kinase 5 (Homo sapiens) (UniProt Q8IW41); experiment: Inhibition of human PRAK assessed as remaining activity at 10 uM in presence of ATP by radiometric kinase assay relative to control
Sequence of MAP kinase-activated protein kinase 5 (Homo sapiens) (Q8IW41 whole entry): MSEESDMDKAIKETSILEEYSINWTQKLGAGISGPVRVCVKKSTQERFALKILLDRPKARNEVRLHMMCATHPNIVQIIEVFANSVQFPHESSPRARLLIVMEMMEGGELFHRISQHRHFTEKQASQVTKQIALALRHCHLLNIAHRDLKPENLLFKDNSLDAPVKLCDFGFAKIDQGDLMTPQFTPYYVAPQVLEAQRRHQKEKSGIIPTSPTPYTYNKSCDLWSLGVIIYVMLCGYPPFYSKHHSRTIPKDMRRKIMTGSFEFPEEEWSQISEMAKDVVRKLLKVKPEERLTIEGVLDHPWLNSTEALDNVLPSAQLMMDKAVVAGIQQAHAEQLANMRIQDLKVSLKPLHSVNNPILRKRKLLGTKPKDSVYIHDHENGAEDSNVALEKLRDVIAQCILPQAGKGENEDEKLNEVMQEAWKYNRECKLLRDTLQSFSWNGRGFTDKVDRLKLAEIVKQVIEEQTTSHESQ

[10] = biological target: Dual specificity tyrosine-phosphorylation-regulated kinase 1A (Homo sapiens) (UniProt Q13627); experiment: Inhibition of human DYRK1A assessed as remaining activity at 10 uM in presence of ATP by radiometric kinase assay relative to control
[11] = biological target: Dual specificity tyrosine-phosphorylation-regulated kinase 2 (Homo sapiens) (UniProt Q92630); experiment: Inhibition of human DYRK2 assessed as remaining activity at 10 uM in presence of ATP by radiometric kinase assay relative to control
[12] = biological target: Inhibitor of nuclear factor kappa-B kinase subunit epsilon (Homo sapiens) (UniProt Q14164); experiment: Inhibition of human IKKe assessed as remaining activity at 10 uM in presence of ATP by radiometric kinase assay relative to control
[13] = biological target: Serine/threonine-protein kinase TBK1 (Homo sapiens) (UniProt Q9UHD2); experiment: Inhibition of human TBK1 assessed as remaining activity at 10 uM in presence of ATP by radiometric kinase assay relative to control
[14] = biological target: Serine/threonine-protein kinase pim-2 (Homo sapiens) (UniProt Q9P1W9); experiment: Inhibition of human PIM2 assessed as remaining activity at 10 uM in presence of ATP by radiometric kinase assay relative to control
[15] = biological target: Eukaryotic elongation factor 2 kinase (Homo sapiens) (UniProt O00418); experiment: Inhibition of human EF2K assessed as remaining activity at 10 uM in presence of ATP by radiometric kinase assay relative to control
[16] = biological target: Dual specificity protein kinase CLK2 (Homo sapiens, UniProt P49760); experiment: Inhibition of human CLK2 assessed as remaining activity at 10 uM in presence of ATP by radiometric kinase assay relative to control
Sequence of Dual specificity protein kinase CLK2 (P49760 whole entry, looked up): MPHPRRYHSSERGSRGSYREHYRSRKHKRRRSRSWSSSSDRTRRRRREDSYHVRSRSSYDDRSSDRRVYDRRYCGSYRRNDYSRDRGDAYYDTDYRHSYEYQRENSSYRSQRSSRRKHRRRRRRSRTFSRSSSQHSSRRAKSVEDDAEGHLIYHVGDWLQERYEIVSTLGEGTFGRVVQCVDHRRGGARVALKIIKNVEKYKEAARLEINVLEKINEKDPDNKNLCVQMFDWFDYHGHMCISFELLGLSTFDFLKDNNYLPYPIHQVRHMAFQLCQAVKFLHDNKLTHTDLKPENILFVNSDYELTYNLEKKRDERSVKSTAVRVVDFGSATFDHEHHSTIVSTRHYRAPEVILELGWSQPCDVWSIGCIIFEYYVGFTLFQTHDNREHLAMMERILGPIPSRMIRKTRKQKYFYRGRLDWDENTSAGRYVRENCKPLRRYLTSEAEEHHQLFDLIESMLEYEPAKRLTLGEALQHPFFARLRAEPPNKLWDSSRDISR

[17] = biological target: Mitogen-activated protein kinase kinase kinase 9 (Homo sapiens) (UniProt P80192); experiment: Inhibition of human MLK1 assessed as remaining activity at 10 uM in presence of ATP by radiometric kinase assay relative to control
[18] = biological target: Tyrosine-protein kinase SYK (Homo sapiens) (UniProt P43405); experiment: Inhibition of human SYK assessed as remaining activity at 10 uM in presence of ATP by radiometric kinase assay relative to control
[19] = biological target: Ephrin type-B receptor 1 (Homo sapiens) (UniProt P54762); experiment: Inhibition of human EPH-B1 assessed as remaining activity at 10 uM in presence of ATP by radiometric kinase assay relative to control
[20] = biological target: Ephrin type-B receptor 2 (Homo sapiens) (UniProt P29323); experiment: Inhibition of human EPH-B2 assessed as remaining activity at 10 uM in presence of ATP by radiometric kinase assay relative to control
[21] = biological target: Serine/threonine-protein kinase 16 (Homo sapiens) (UniProt O75716); experiment: Inhibition of human MPSK1 assessed as remaining activity at 10 uM in presence of ATP by radiometric kinase assay relative to control
Sequence of Serine/threonine-protein kinase 16 (Homo sapiens) (O75716 whole entry): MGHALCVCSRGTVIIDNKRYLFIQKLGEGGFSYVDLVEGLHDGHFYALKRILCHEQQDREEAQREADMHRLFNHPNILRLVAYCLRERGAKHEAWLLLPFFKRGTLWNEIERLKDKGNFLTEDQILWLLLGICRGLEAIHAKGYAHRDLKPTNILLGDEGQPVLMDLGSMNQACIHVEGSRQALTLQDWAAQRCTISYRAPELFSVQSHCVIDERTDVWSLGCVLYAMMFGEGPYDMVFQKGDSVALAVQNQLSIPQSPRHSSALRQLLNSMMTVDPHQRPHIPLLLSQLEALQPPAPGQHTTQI

[22] = biological target: Serine/threonine-protein kinase BRSK2 (Homo sapiens) (UniProt Q8IWQ3); experiment: Inhibition of human BRSK2 assessed as remaining activity at 10 uM in presence of ATP by radiometric kinase assay relative to control
[23] = biological target: NUAK family SNF1-like kinase 1 (Homo sapiens) (UniProt O60285); experiment: Inhibition of human NUAK1 at 10 uM in presence of ATP by radiometric kinase assay relative to control
Homo sapiens = organism: Homo sapiens; experiment: Inhibition of human AMPK at 10 uM in presence of ATP by radiometric kinase assay relative to control
[24] = biological target: Vascular endothelial growth factor receptor 2 (Homo sapiens, UniProt P35968); experiment: Inhibition of VEGFR2 (unknown origin) by FRET based Z-LYTE kinase assay
Sequence of Vascular endothelial growth factor receptor 2 (P35968 whole entry): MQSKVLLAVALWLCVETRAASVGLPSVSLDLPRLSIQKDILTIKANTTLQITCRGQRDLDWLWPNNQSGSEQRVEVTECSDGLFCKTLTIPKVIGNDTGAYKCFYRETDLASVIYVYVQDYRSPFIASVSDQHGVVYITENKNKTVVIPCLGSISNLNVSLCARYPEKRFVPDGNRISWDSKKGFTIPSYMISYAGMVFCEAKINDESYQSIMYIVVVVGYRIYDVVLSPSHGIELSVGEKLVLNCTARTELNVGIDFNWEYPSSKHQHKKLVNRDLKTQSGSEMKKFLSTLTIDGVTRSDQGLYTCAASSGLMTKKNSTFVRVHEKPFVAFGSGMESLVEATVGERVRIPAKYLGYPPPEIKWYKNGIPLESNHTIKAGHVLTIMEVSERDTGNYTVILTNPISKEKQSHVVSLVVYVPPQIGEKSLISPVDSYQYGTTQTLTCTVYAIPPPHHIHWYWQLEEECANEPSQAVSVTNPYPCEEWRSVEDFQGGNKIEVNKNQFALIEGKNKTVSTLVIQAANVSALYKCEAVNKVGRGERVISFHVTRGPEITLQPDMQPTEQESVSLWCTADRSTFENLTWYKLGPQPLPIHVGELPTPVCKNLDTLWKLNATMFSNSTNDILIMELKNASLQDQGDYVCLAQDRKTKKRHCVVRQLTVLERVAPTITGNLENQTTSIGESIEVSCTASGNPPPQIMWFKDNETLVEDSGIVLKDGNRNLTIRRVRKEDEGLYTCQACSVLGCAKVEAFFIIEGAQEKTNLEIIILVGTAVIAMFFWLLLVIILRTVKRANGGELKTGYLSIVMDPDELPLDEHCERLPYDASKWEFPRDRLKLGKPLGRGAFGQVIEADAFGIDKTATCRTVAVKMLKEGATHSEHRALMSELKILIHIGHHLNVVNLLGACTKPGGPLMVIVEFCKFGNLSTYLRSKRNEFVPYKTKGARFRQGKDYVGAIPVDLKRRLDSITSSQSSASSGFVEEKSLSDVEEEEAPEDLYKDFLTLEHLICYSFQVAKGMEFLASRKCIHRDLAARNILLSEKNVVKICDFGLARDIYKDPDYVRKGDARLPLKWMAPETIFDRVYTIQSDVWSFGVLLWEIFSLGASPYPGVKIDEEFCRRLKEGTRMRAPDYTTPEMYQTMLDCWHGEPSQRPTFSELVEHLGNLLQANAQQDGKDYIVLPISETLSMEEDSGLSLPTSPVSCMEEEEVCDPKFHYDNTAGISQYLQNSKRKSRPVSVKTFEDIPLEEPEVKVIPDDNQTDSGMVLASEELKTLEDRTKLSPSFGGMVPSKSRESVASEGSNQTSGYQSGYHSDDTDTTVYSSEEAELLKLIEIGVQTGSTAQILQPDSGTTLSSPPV

HT-29 = experiment: Induction of cell cycle arrest in human HT-29 cells assessed as decrease in accumulation of cells at G0/G1 phase at 1 to 5 uM incubated for 24 hrs by BrdU and PI staining based flow cytometry analysis; format: functional; conditions: dose 1-5 µM
Method in brief: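 HT29 cells exposed for 24h, stained with bromodeoxyuridine and propidium iodide, and cell-cycle distribution measured by flow cytometry.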

[25] = Half life in BALB/C mouse plasma at 10 mg/kg, po by LC/MS-MS analysis; format: ADME, organism-based
Method in brief: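 Female BALB/c mice received a single bolus of 10mg/kg, either i.v. or p.o. The oral vehicle was DPTW (10% DMSO, 20% PEG400, 5% Tween 80, 65% water). Plasma and spleen homogenates were extracted with methanol containing internal standards. Drug levels were measured by LC/MS-MS, and pharmacokinetic parameters were calculated from the concentration-time profiles.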

[26] = Clearance in BALB/C mouse plasma at 10 mg/kg, po by LC/MS-MS analysis; format: ADME, organism-based
Method in brief: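 Female BALB/c mice received a single 10mg/kg bolus i.v. or p.o. Plasma (and spleen homogenate) extracted with methanol containing internal standards. Concentrations were measured by LC/MS-MS and PK parameters calculated with modelling software.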

[27] = Toxicity in Emu-Myc driven transgenic mouse transplant model of B-cell lymphoma assessed as reduction in weight of kidney at 150 mg/kg, po administered for 9 days; format: organism-based; conditions: in vivo, 216 h, time 9 day

Sequence of RAC-alpha serine/threonine-protein kinase (Homo sapiens) (P31749 whole entry): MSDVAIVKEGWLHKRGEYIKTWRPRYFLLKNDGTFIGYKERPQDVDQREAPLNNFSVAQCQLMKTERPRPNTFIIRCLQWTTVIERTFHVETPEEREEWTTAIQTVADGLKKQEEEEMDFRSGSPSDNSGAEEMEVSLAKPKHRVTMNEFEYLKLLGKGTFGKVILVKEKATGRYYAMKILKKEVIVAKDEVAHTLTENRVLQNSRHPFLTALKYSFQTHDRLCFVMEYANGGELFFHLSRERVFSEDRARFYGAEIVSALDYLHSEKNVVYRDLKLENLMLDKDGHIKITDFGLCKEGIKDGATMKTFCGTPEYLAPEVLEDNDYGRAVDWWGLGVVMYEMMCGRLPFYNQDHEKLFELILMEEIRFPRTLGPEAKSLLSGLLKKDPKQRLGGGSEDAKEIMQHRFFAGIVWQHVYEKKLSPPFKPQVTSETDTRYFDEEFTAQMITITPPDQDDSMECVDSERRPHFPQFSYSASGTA

With `N#Cc1cnc(Nc2cc(NC[C@H]3CNCCO3)c(C(F)(F)F)cn2)cn1` [SRA-737] as the compound, how does the Activity [1] read?
The Activity was 93%.

What about the Activity [2] of the same compound?
Its Activity is 100%.

And the Activity [3]?
The Activity was 82%.

And the Activity [4]?
Its Activity is 92%.

And the Activity [5]?
Its Activity is 30%.

And the Activity [6]?
Its Activity is 62%.

What about the Activity [7] of the same compound?
Its Activity is 6%.

And the Activity [8]?
The Activity was 114%.

What about the Activity [9] of the same compound?
Its Activity is 71%.

And the Activity [10]?
The Activity was 41%.

And the Activity [11]?
Its Activity is 61%.

And the Activity [12]?
Its Activity is 102%.

What about the Activity [13] of the same compound?
The Activity was 71%.

What about the Activity [14] of the same compound?
Its Activity is 88%.

And the Activity [15]?
The Activity was 98%.

What about the Activity [16] of the same compound?
The Activity was 6%.

What about the Activity [17] of the same compound?
Its Activity is 75%.

What about the Activity [18] of the same compound?
The Activity was 84%.

What about the Activity [19] of the same compound?
Its Activity is 111%.

What about the Activity [20] of the same compound?
Its Activity is 102%.

And the Activity [21]?
Its Activity is 122%.

And the Activity [22]?
The Activity was 35%.

And the inhibition [23]?
Its inhibition is 94%.

And the inhibition (Homo sapiens)?
Its inhibition is 68%.

What about the IC50 [24] of the same compound?
The IC50 was 2100 nM.

And the Activity (HT-29)?
Its Activity is “Active”.

And the half-life [25]?
The half-life was 2.85 h.

And the CL/F [26]?
The CL/F was 36 mL/min/kg.

What about the Activity [27] of the same compound?
The Activity was “Toxic”.
